# ChEMBL document CHEMBL4689842, “EUbOPEN Chemogenomics Library wave 1” (2021)
# Test system: U2OS
# Experiment: Multiplex assay against U2OS
# Assay type: toxicity, cell-based
# Details: human
# Outline: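 At seeding, live cells were stained with Hoechst33342, BioTracker Green Microtubule Cytoskeleton Dye, MitoTracker Red and Annexin V Alexa Fluor 680. After compound addition they were imaged on a CQ1 microscope at 37°C and 5% CO2, and CellPathfinder machine-learning gating sorted them into Hoechst high-intensity objects or normal cells, with normal cells further split into healthy, pyknosed or fragmented nuclei and pyknosed cells into mitotic or apoptotic. Tubulin, mitochondrial-mass and membrane-permeability phenotypes are given as per cents of cells with healthy nuclei.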
# [1] = 12 h, 1 µM, compound concentration 1 uM, replicate 1
# [2] = 12 h, 1 µM, compound concentration 1 uM, replicate 2
# [3] = 12 h, 10 µM, compound concentration 10 uM, replicate 1
# [4] = 12 h, 10 µM, compound concentration 10 uM, replicate 2
# [5] = 24 h, 1 µM, compound concentration 1 uM, replicate 1
# [6] = 24 h, 1 µM, compound concentration 1 uM, replicate 2
# [7] = 24 h, 10 µM, compound concentration 10 uM, replicate 1
# [8] = 24 h, 10 µM, compound concentration 10 uM, replicate 2
# [9] = 48 h, 1 µM, compound concentration 1 uM, replicate 1
# [10] = 48 h, 1 µM, compound concentration 1 uM, replicate 2
# [11] = 48 h, 10 µM, compound concentration 10 uM, replicate 1
# [12] = 48 h, 10 µM, compound concentration 10 uM, replicate 2
structure (smiles),measurement,setting,value
CCCSc1nc(N[C@@H]2C[C@H]2c2ccc(F)c(F)c2)c2nnn([C@@H]3C[C@H](OCCO)[C@@H](O)[C@H]3O)c2n1 [TICAGRELOR],Population Apoptotic (%),[1],23%
same,Population Fragmented Nuclei (%),[1],11%
same,Population Healthy Nuclei (%),[1],74%
same,Population Hoechst High Intensity Objects (%),[1],6%
same,Population Membrane Permeable-Phenotype (%),[1],4%
same,Population Mitochondria Different-Phenotype (%),[1],21%
same,Population Mitotic Cells (%),[1],76%
same,Population Normal (%),[1],93%
same,Population Pyknosed Nuclei (%),[1],14%
same,Population Tubulin-Different-Phenotype (%),[1],10%
same,Total Cell Count,[1],116
same,Population Apoptotic (%),[2],66%
same,Population Fragmented Nuclei (%),[2],1%
same,Population Healthy Nuclei (%),[2],93%
same,Population Hoechst High Intensity Objects (%),[2],5%
same,Population Membrane Permeable-Phenotype (%),[2],5%
same,Population Mitochondria Different-Phenotype (%),[2],18%
same,Population Mitotic Cells (%),[2],33%
same,Population Normal (%),[2],94%
same,Population Pyknosed Nuclei (%),[2],4%
same,Population Tubulin-Different-Phenotype (%),[2],13%
same,Total Cell Count,[2],82
same,Population Apoptotic (%),[3],87%
same,Population Fragmented Nuclei (%),[3],16%
same,Population Healthy Nuclei (%),[3],64%
same,Population Hoechst High Intensity Objects (%),[3],7%
same,Population Membrane Permeable-Phenotype (%),[3],37%
same,Population Mitochondria Different-Phenotype (%),[3],99%
same,Population Mitotic Cells (%),[3],12%
same,Population Normal (%),[3],92%
same,Population Pyknosed Nuclei (%),[3],19%
same,Population Tubulin-Different-Phenotype (%),[3],100%
same,Total Cell Count,[3],125
same,Population Apoptotic (%),[4],75%
same,Population Fragmented Nuclei (%),[4],7%
same,Population Healthy Nuclei (%),[4],79%
same,Population Hoechst High Intensity Objects (%),[4],11%
same,Population Membrane Permeable-Phenotype (%),[4],43%
same,Population Mitochondria Different-Phenotype (%),[4],98%
same,Population Mitotic Cells (%),[4],25%
same,Population Normal (%),[4],88%
same,Population Pyknosed Nuclei (%),[4],12%
same,Population Tubulin-Different-Phenotype (%),[4],96%
same,Total Cell Count,[4],67
same,Population Apoptotic (%),[5],9%
same,Population Fragmented Nuclei (%),[5],7%
same,Population Healthy Nuclei (%),[5],84%
same,Population Hoechst High Intensity Objects (%),[5],7%
same,Population Membrane Permeable-Phenotype (%),[5],3%
same,Population Mitochondria Different-Phenotype (%),[5],10%
same,Population Mitotic Cells (%),[5],90%
same,Population Normal (%),[5],92%
same,Population Pyknosed Nuclei (%),[5],7%
same,Population Tubulin-Different-Phenotype (%),[5],6%
same,Total Cell Count,[5],116
same,Population Apoptotic (%),[6],57%
same,Population Fragmented Nuclei (%),[6],3%
same,Population Healthy Nuclei (%),[6],87%
same,Population Hoechst High Intensity Objects (%),[6],2%
same,Population Membrane Permeable-Phenotype (%),[6],4%
same,Population Mitochondria Different-Phenotype (%),[6],20%
same,Population Mitotic Cells (%),[6],42%
same,Population Normal (%),[6],97%
same,Population Pyknosed Nuclei (%),[6],8%
same,Population Tubulin-Different-Phenotype (%),[6],11%
same,Total Cell Count,[6],81
same,Population Apoptotic (%),[7],94%
same,Population Fragmented Nuclei (%),[7],18%
same,Population Healthy Nuclei (%),[7],58%
same,Population Hoechst High Intensity Objects (%),[7],6%
same,Population Membrane Permeable-Phenotype (%),[7],55%
same,Population Mitochondria Different-Phenotype (%),[7],100%
same,Population Mitotic Cells (%),[7],5%
same,Population Normal (%),[7],93%
same,Population Pyknosed Nuclei (%),[7],22%
same,Total Cell Count,[7],155
same,Population Apoptotic (%),[8],83%
same,Population Fragmented Nuclei (%),[8],7%
same,Population Healthy Nuclei (%),[8],73%
same,Population Hoechst High Intensity Objects (%),[8],8%
same,Population Membrane Permeable-Phenotype (%),[8],65%
same,Population Mitochondria Different-Phenotype (%),[8],97%
same,Population Mitotic Cells (%),[8],16%
same,Population Normal (%),[8],91%
same,Population Pyknosed Nuclei (%),[8],19%
same,Population Tubulin-Different-Phenotype (%),[8],97%
same,Total Cell Count,[8],80
same,Population Apoptotic (%),[9],69%
same,Population Fragmented Nuclei (%),[9],6%
same,Population Healthy Nuclei (%),[9],87%
same,Population Hoechst High Intensity Objects (%),[9],4%
same,Population Mitochondria Different-Phenotype (%),[9],7%
same,Population Mitotic Cells (%),[9],30%
same,Population Normal (%),[9],95%
same,Population Pyknosed Nuclei (%),[9],5%
same,Population Tubulin-Different-Phenotype (%),[9],3%
same,Total Cell Count,[9],107
same,Population Apoptotic (%),[10],25%
same,Population Fragmented Nuclei (%),[10],4%
same,Population Healthy Nuclei (%),[10],88%
same,Population Hoechst High Intensity Objects (%),[10],3%
same,Population Membrane Permeable-Phenotype (%),[10],2%
same,Population Mitochondria Different-Phenotype (%),[10],12%
same,Population Mitotic Cells (%),[10],75%
same,Population Normal (%),[10],96%
same,Population Pyknosed Nuclei (%),[10],6%
same,Population Tubulin-Different-Phenotype (%),[10],9%
same,Total Cell Count,[10],74
same,Population Apoptotic (%),[11],89%
same,Population Fragmented Nuclei (%),[11],25%
same,Population Healthy Nuclei (%),[11],38%
same,Population Hoechst High Intensity Objects (%),[11],8%
same,Population Membrane Permeable-Phenotype (%),[11],60%
same,Population Mitochondria Different-Phenotype (%),[11],94%
same,Population Mitotic Cells (%),[11],10%
same,Population Normal (%),[11],91%
same,Population Pyknosed Nuclei (%),[11],36%
same,Population Tubulin-Different-Phenotype (%),[11],98%
same,Total Cell Count,[11],230
same,Population Apoptotic (%),[12],71%
same,Population Fragmented Nuclei (%),[12],17%
same,Population Healthy Nuclei (%),[12],60%
same,Population Hoechst High Intensity Objects (%),[12],11%
same,Population Membrane Permeable-Phenotype (%),[12],74%
same,Population Mitochondria Different-Phenotype (%),[12],97%
same,Population Mitotic Cells (%),[12],28%
same,Population Normal (%),[12],88%
same,Population Pyknosed Nuclei (%),[12],21%
same,Population Tubulin-Different-Phenotype (%),[12],97%
same,Total Cell Count,[12],130
